From ChEMBL document CHEMBL1287774, “Discovery of new azaindole-based PI3Kα inhibitors: apoptotic and antiangiogenic effect on cancer cells” (Bioorg Med Chem Lett, 2010) come the findings set out here.

Test [1] concerns the target Phosphatidylinositol 4,5-bisphosphate 3-kinase catalytic subunit alpha isoform (Homo sapiens, UniProt P42336). Put plainly: Inhibition of PI3Kalpha.
The subject of test [2] is T47D. Kind of test: Antiproliferative activity against human T47D cells by MTT assay. The test is classed as functional, cell-based. Put shortly: (§1)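 Human breast cancer cultures (T47D, SK-BR3, MCF-7) exposed to compound. Cell viability is read by MTT and expressed as growth IC50.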
Background: Formazan colour is commonly taken as a measure of viable cells.

Test [3] has as its system SK-BR-3. Put plainly: Antiproliferative activity against human SKBR3 cells by MTT assay. Type of test: functional, cell-based. In outline: as §1
Test [4] concerns MCF7. Put plainly: Antiproliferative activity against human MCF7 cells assessed as by MTT assay. The test is classed as functional, cell-based. Put shortly:
as §1

The test system of test [5] is T47D. Put plainly: Induction of apoptosis in human T47D cells assessed as increase in non-viable cells at 10 uM after 24 hrs using annexin-V FITC and PI staining by flow cytometric analysis relative to control. The test is classed as functional. In outline: (§2)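 T47D cells treated with various compound concentrations for 24 h, then stained with Annexin V-FITC and PI and analysed by flow cytometry. Early-apoptotic cells are Annexin V-positive/PI-negative. Changes are expressed relative to untreated control.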
A general note: A flow cytometer gives signals particle by particle.

For test [6], the system named is T47D. Put plainly: Induction of apoptosis in human T47D cells assessed as increase in late apoptotic cells at 10 uM after 24 hrs using annexin-V FITC and PI staining by flow cytometric analysis relative to control. The test is classed as functional. Put shortly:
as §2

Test [7] deals with HUVEC. Kind of test: Antiangiogenic activity against HUVEC assessed as inhibition of wound-induced migration of cells to non-wounded region. Type of test: functional, cell-based. The note with it: Homo sapiens. Put shortly: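 HUVEC wound-induced migration assay. Migration is quantified by counting the cells that moved beyond the reference line into the non-wounded region.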

In test [8] the test system is T47D. Kind of test: Induction of apoptosis in human T47D cells assessed as increase in early apoptotic cells at 10 uM after 24 hrs using annexin-V FITC and PI staining by flow cytometric analysis relative to control. The test is classed as functional. Put shortly:
as §2

Test [9] deals with T47D. Put plainly: Induction of apoptosis in human T47D cells assessed as increase in late apoptotic cells at 50 uM after 24 hrs using annexin-V FITC and PI staining by flow cytometric analysis relative to control. Type of test: functional. In outline:
as §2

In test [10] the test system is T47D. Put plainly: Induction of apoptosis in human T47D cells assessed as increase in early apoptotic cells at 1 uM after 24 hrs using annexin-V FITC and PI staining by flow cytometric analysis relative to control. The test is classed as functional. In outline: as §2
Test [11] deals with HUVEC. Put plainly: Antiangiogenic activity against HUVEC assessed as inhibition of tubular network formation on matrigels beds. The test is classed as functional, cell-based. The following applies: Homo sapiens. Put shortly:
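HUVECs plated onto Matrigel beds and treated with DMSO vehicle or compound at 0.1, 1 and 10 µM. Read-out is formation of a capillary-like tubular network, assessed from representative images.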

Test [12] has as its system T47D. Put plainly: Induction of apoptosis in human T47D cells assessed as increase in early apoptotic cells at 50 uM after 24 hrs using annexin-V FITC and PI staining by flow cytometric analysis relative to control. The test is classed as functional. Put shortly:
as §2

For test [13], the system named is T47D. Put plainly: Induction of apoptosis in human T47D cells assessed as increase in non-viable cells at 50 uM after 24 hrs using annexin-V FITC and PI staining by flow cytometric analysis relative to control. Type of test: functional. In outline: as §2
For test [14], the system named is T47D. Kind of test: Induction of apoptosis in human T47D cells assessed as decrease in viable cells at 1 uM after 24 hrs using annexin-V FITC and PI staining by flow cytometric analysis relative to control. Type of test: functional. In outline:
as §2

In test [15] the test system is T47D. Kind of test: Induction of apoptosis in human T47D cells assessed as increase in late apoptotic cells at 1 uM after 24 hrs using annexin-V FITC and PI staining by flow cytometric analysis relative to control. The test is classed as functional. In outline:
as §2

Test [16] relates to T47D. Kind of test: Induction of apoptosis in human T47D cells assessed as decrease in viable cells at 10 uM after 24 hrs using annexin-V FITC and PI staining by flow cytometric analysis relative to control. Type of test: functional. In outline: as §2
For test [17], the system named is T47D. Kind of test: Induction of apoptosis in human T47D cells assessed as increase in non-viable cells at 1 uM after 24 hrs using annexin-V FITC and PI staining by flow cytometric analysis relative to control. The test is classed as functional. Put shortly:
as §2

Test [18] concerns T47D. Kind of test: Induction of apoptosis in human T47D cells assessed as decrease in viable cells at 50 uM after 24 hrs using annexin-V FITC and PI staining by flow cytometric analysis relative to control. Type of test: functional. In outline:
as §2

Each structure is given as a SMILES string.

Sequence of Phosphatidylinositol 4,5-bisphosphate 3-kinase catalytic subunit alpha isoform (P42336 whole entry, canonical isoform): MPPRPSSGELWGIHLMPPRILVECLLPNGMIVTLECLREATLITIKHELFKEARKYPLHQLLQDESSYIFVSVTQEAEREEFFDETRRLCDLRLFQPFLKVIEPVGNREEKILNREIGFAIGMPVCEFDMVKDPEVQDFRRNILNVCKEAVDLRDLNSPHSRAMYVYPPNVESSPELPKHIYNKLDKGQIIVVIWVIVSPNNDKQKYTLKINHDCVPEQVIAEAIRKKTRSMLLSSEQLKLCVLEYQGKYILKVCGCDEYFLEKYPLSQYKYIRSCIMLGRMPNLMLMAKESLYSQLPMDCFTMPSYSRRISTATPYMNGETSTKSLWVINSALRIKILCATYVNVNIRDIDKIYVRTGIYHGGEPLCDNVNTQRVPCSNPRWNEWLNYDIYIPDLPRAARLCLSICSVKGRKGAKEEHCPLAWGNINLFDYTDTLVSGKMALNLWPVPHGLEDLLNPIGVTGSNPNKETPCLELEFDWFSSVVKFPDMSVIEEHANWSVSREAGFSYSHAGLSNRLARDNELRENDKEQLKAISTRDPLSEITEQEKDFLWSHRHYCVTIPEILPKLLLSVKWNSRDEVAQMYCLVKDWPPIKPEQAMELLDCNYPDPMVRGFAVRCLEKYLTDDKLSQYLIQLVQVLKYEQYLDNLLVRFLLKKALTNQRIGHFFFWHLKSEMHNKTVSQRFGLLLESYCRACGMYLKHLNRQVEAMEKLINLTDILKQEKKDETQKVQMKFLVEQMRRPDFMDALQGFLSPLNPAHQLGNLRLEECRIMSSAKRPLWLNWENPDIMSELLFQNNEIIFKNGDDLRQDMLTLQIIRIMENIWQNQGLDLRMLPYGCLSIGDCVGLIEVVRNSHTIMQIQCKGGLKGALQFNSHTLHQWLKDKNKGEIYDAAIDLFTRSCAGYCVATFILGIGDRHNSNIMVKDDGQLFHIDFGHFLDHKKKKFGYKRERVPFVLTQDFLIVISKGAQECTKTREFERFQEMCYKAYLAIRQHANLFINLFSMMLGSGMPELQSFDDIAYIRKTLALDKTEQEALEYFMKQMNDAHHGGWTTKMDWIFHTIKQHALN

As to `O=S(=O)(Nc1cncc(-c2cnc3[nH]ccc3c2)c1)c1ccccc1`, the IC50 – broadly, the concentration that inhibits the measured activity by half – in [1] turned out to be 5200 nM.
`COc1ccc(-c2c[nH]c3ncc(-c4cncc(NS(=O)(=O)c5ccccc5)c4)cc23)cc1OC`: the IC50 in [2] was 8500 nM; in test [3], 22000 nM; in test [1], 12 nM.
Turning to `COc1ccc(-c2c[nH]c3ncc(-c4cnc(N)c(NS(=O)(=O)c5ccc(F)cc5F)c4)cc23)cc1OC`, half-maximal inhibition in [1] (IC50) was put at 3 nM.
`O=S(=O)(Nc1cncc(-c2cnc3[nH]cc(-c4cccnc4)c3c2)c1)c1ccccc1`: the IC50 turned out to be 3600 nM in test [2], 12000 nM in [3], 12 nM in test [1] and 6800 nM in [4].
With `N#Cc1cccc(-c2c[nH]c3ncc(-c4cncc(NS(=O)(=O)c5ccc(F)cc5F)c4)cc23)c1`, half-maximal inhibition in test [1] (IC50) required 27 nM.
In test [1], `N#Cc1cccc(-c2c[nH]c3ncc(-c4cncc(NS(=O)(=O)c5ccccc5)c4)cc23)c1` came in with an IC50 of 31 nM.
Same read-out and setting: the value for `COc1ccc(-c2c[nH]c3ncc(-c4cncc(N)c4)cc23)cc1OC` was 460 nM.
In test [1], `COc1ccc(-c2c[nH]c3ncc(-c4cccc(NS(=O)(=O)c5ccccc5)c4)cc23)cc1OC` yielded an IC50 of 1600 nM.
Compound `CC(=O)c1c[nH]c2ncc(-c3cnc(N)c(NS(=O)(=O)N4CCOCC4)c3)cc12` displayed an IC50 in test [1] of 730 nM.
With `COc1ccc(-c2c[nH]c3ncc(-c4cnc(N)c(NS(=O)(=O)N5CCOCC5)c4)cc23)cc1OC`, the IC50 in test [2] came to 700 nM; in [3], 3700 nM. The Activity was 2.86% in test [5]; 4.98% in [6]; “Dose-dependent effect” in test [7]; 1.52% in test [8]; 47.5% in [9]; 1.56% in test [10]. The Activity result in [11] was “Dose-dependent effect”; in test [12] it was 28.24%; in test [13], 7.32%; in test [14], 94.44%; in [15], 3.04%; in test [16], 90.61%. Moreover, the Activity in [17] worked out at 0.96%; in [18], 19.64%.
In test [1], `CS(=O)(=O)Nc1cccc(-c2c[nH]c3ncc(-c4cncc(NS(=O)(=O)c5ccccc5)c4)cc23)c1` returned an IC50 of 950 nM.
The same measure, in the same setting: the value for `CC(=O)c1c[nH]c2ncc(-c3cncc(NS(=O)(=O)c4ccccc4)c3)cc12` was 620 nM; that for `N#Cc1cccc(-c2c[nH]c3ncc(-c4cnc(N)c(NS(=O)(=O)N5CCOCC5)c4)cc23)c1` was 130 nM.
